Test results: article PMC3558988 (Journal of Chemotherapy (Florence, Italy), 2013)
One block for each molecule: values may come before it.

Legend:
[1] = Pharmacokinetics after single oral doses in MSSA-infected neutropenic mice; type: in vivo; conditions: for fAUC0–24: free drug
[2] = Plasma protein-binding by ultrafiltration; type: in vitro ADME; conditions: mouse plasma, 0·1 to 2 μg/ml
MSSA ATCC 29213 = experiment: Neutropenic murine thigh infection model, efficacy and pharmacodynamics; type: in vivo, Staphylococcus aureus; conditions: oral, neutropenic mice, 24 hours
[3] = system: three strains of S. aureus; experiment: MIC summary over the three test strains; type: cell-based, Staphylococcus aureus
Method in brief: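 Broth microdilution MICs per CLSI guidelines, run in triplicate, for the test compound and a panel of comparator antimicrobials including linezolid. Tested against the three S. aureus isolates used in the study (one MSSA, one CA-MRSA, one HA-MRSA).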

CA-MRSA = experiment: Neutropenic murine thigh infection model, single-dose response; type: in vivo, Staphylococcus aureus; conditions: 24 hours
[4] = cited from earlier work
[5] = system: CA-MRSA (No. 32, CDC type USA300, PVL-positive); experiment: MIC by broth microdilution; type: cell-based; conditions: Staphylococcus aureus

fAUC0–24 ([1]; 5 mg/kg single oral dose): 113 ng·h/mL | fAUC0–24 ([1]; 10 mg/kg single oral dose): 141 ng·h/mL | fAUC0–24 ([1]; 30 mg/kg single oral dose): 160 ng·h/mL | fAUC0–24 ([1]; 100 mg/kg single oral dose): 285 ng·h/mL | PK profile (dose proportionality of fAUC, fCmax, Tmax) ([1]; single oral doses 2·5-100 mg/kg): non-linear exposures | concentration dependence of protein binding [2]: no concentration-dependent binding | level of activity (MIC) greater than linezolid [3]: at least 500 fold | level of activity (MIC) greater than other antibacterials tested [3]: at least 32 fold
Structure (SMILES): Cc1c(CN(C)C(=O)/C=C/c2cnc3c(c2)CCC(=O)N3)oc2ccccc12 [AFN-1252]
doses giving reductions in total bacterial count of 1 log and greater compared to time 0 (MSSA ATCC 29213; MSSA): ≥ 20 mg/kg | dose at which reduction in MSSA growth rate began (MSSA ATCC 29213): 5 mg/kg | dose giving marked reduction in bacterial count relative to time 0 (CA-MRSA; single oral dose): ≥ 10 mg/kg | permeability ([4]; BCS): high | Biopharmaceutics Classification System class [4]: Class 2

MIC [5]: > 16 µg/mL
Structure (SMILES): CCC[C@@H]1C[C@@H](C(=O)N[C@@H]([C@H]2O[C@H](SC)[C@H](O)[C@@H](O)[C@H]2O)[C@H](C)Cl)N(C)C1 [Clindamycin]

MIC [5]: > 32 µg/mL
Structure (SMILES): CC[C@H]1OC(=O)[C@H](C)[C@@H](O[C@H]2C[C@@](C)(OC)[C@@H](O)[C@H](C)O2)[C@H](C)[C@@H](O[C@@H]2O[C@H](C)C[C@H](N(C)C)[C@H]2O)[C@](C)(O)C[C@@H](C)C(=O)[C@H](C)[C@@H](O)[C@]1(C)O [Erythromycin]

Structure (SMILES): CC(=O)NC[C@H]1CN(c2ccc(N3CCOCC3)c(F)c2)C(=O)O1 [Linezolid]
effect on bacterial growth (CA-MRSA; 10 and 40 mg/kg single oral dose): some suppression of growth | doses required to achieve consistent reductions in CFU (CA-MRSA; single oral dose): ≥ 100 mg/kg
